Assay results from different studies.
Protocols differ between the studies behind these lines.
Target: Cyclin-dependent kinase 9 (CDK9, Homo sapiens, UniProt P50750)

| SMILES | test | system | conditions | endpoint | value |
| --- | --- | --- | --- | --- | --- |
| CC(C)(C)c1cnc(CSc2cnc(NC(=O)C3CCN(C(=O)CCCCN4Cc5cc6c(cc5C4)C(=O)N(C4CCC(=O)NC4=O)C6=O)CC3)s2)o1 (stereo not drawn) | protein level, degrader, western blot | TC-71 | 25 nM | inhibition | 80.1% |
| N#Cc1ccc(NC(=O)Nc2ccccc2)cc1 | cell-free assay, competition with immobilised ligand |  | 25 µM | remaining binding | 100% |
| C1=C/COCc2cc(ccc2OCCN2CCCC2)Nc2nccc(n2)-c2cccc(c2)COC/1 | binding |  | 0.1 µM | remaining binding | 64% |
| Cc1ccc(NC(=O)c2ccnc(C(F)(F)F)c2)cc1-c1cc(OCCO)nc(N2CCOCC2)c1 | binding |  | 1 µM | remaining binding | 100% |
| C=CC(=O)N1CCC[C@@H](n2nc(-c3ccc(Oc4ccccc4)cc3)c3c(N)ncnc32)C1 | enzyme activity, inhibitor |  | 1 µM | inhibition | 2% |
| CC(C)(C)c1cnc(CSc2cnc(NC(=O)C3CCN(C(=O)CCOCCCN4Cc5cc6c(cc5C4)C(=O)N(C4CCC(=O)NC4=O)C6=O)CC3)s2)o1 (stereo not drawn) | protein level, degrader, western blot | TC-71 | 25 nM | inhibition | 85.1% |
| C=CC(=O)N1CCC([C@@H]2CCNc3c(C(N)=O)c(-c4ccc(Oc5ccccc5)cc4)nn32)CC1 | enzyme activity, inhibitor |  | 1 µM | inhibition | 0% |
| CC(C)(C)c1cnc(CSc2cnc(NC(=O)C3CCN(C(=O)COCCOCCN4Cc5cc6c(cc5C4)C(=O)N(C4CCC(=O)NC4=O)C6=O)CC3)s2)o1 (stereo not drawn) | protein level, degrader, western blot | TC-71 | 25 nM | inhibition | 80.7% |
| CNS(=O)(=O)c1ccc(Nc2ncc(C(F)(F)F)c(N3CCC[C@](C)(O)C3)n2)c(C)c1 | binding, competition with immobilised ligand |  | 1 µM | remaining binding | 98% |
| COc1ccc2[nH]c3c4[nH]c5ccc(OC)cc5c4c4c(c3c2c1)C(=O)NC4=O | binding |  | 1 µM | remaining binding | 58% |
| CC(C)(C)c1cnc(CSc2cnc(NC(=O)C3CCN(C(=O)CCCCCCCCCCCN4Cc5cc6c(cc5C4)C(=O)N(C4CCC(=O)NC4=O)C6=O)CC3)s2)o1 (stereo not drawn) | protein level, degrader, western blot | TC-71 | 25 nM | inhibition | 78% |
| C[C@]1(O)CCCN(c2nc(Nc3ccc(S(=O)(=O)N[C@H]4CC[C@H](CN5CCN(c6ccc(C7CCC(=O)NC7=O)cc6F)CC5)CC4)cc3Cl)ncc2C(F)(F)F)C1 (stereo partly drawn) | binding, competition with immobilised ligand |  | 1 µM | remaining binding | 100% |
